Legend:
[1] = system: Rattus norvegicus; assay: Antihypertensive activity in spontaneously hypertensive rats was measured as average blood pressure at 30 mg/kg, p.o. after 24 hours of postdose-1; format: functional; conditions: route oral
Method in brief: (§1)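 SHR model with two successive doses, designated dose 1 and dose 2. Group-average blood pressure in mmHg was recorded before dosing and at 4 h and 24 h after each dose. The route is oral unless marked intra-arterial or subcutaneous. A table footnote marks doses that gave no significant lowering at 4 or 24 h postdose.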

[2] = system: Rattus norvegicus; assay: Antihypertensive activity in spontaneously hypertensive rats was measured as average blood pressure at 30 mg/kg, po after 24 hours of postdose-2; format: functional; method in brief: as §1
[3] = system: Rattus norvegicus; assay: Antihypertensive activity in spontaneously hypertensive rats was measured as average blood pressure at 30 mg/kg, p.o. after 4 hours of postdose-1; format: functional; conditions: route oral; method in brief: as §1
[4] = system: Rattus norvegicus; assay: Antihypertensive activity in spontaneously hypertensive rats was measured as average blood pressure at 30 mg/kg, p.o. after 4 hours of postdose-2; format: functional; conditions: route oral; method in brief: as §1
[5] = system: Rattus norvegicus; assay: Antihypertensive activity in spontaneously hypertensive rats was measured as average blood pressure at 30 mg/kg, po before predose; format: functional; method in brief: as §1
[6] = system: Rattus norvegicus; assay: Antihypertensive activity in spontaneously hypertensive rats was measured as average blood pressure at 15 mg/kg, po after 24 hours of postdose-1; No significant lowering of blood pressure; format: functional, organism-based; set-up: dose 15 mg/kg; method in brief: as §1
[7] = system: Rattus norvegicus; assay: Antihypertensive activity in spontaneously hypertensive rats was measured as average blood pressure at 15 mg/kg, p.o. after 4 hours of postdose-1; No significant lowering of blood pressure; format: functional, organism-based; set-up: dose 15 mg/kg; method in brief: as §1
[8] = system: Rattus norvegicus; assay: Antihypertensive activity in spontaneously hypertensive rats was measured as average blood pressure at 100 mg/kg, p.o. after 24 hours of postdose-1; No significant lowering of blood pressure; format: functional, organism-based; set-up: dose 100 mg/kg; method in brief: as §1
[9] = system: Rattus norvegicus; assay: Antihypertensive activity in spontaneously hypertensive rats was measured as average blood pressure at 100 mg/kg, po after 4 hours of postdose-1; No significant lowering of blood pressure; format: functional, organism-based; set-up: dose 100 mg/kg; method in brief: as §1
[10] = system: Rattus norvegicus; assay: Antihypertensive activity in spontaneously hypertensive rats was measured as average blood pressure at 100 mg/kg, p.o. after 24 hours of postdose-1; format: functional; conditions: route oral; method in brief: as §1
[11] = system: Rattus norvegicus; assay: Antihypertensive activity in spontaneously hypertensive rats was measured as average blood pressure at 100 mg/kg, p.o. after 24 hours of postdose-2; format: functional; conditions: route oral; method in brief: as §1
[12] = system: Rattus norvegicus; assay: Antihypertensive activity in spontaneously hypertensive rats was measured as average blood pressure at 100 mg/kg, p.o. after 4 hours of postdose-1; format: functional; conditions: route oral; method in brief: as §1
[13] = system: Rattus norvegicus; assay: Antihypertensive activity in spontaneously hypertensive rats was measured as average blood pressure at 100 mg/kg, p.o. after 4 hours of postdose-2; format: functional; conditions: route oral; method in brief: as §1
[14] = system: Rattus norvegicus; assay: Antihypertensive activity in spontaneously hypertensive rats was measured as average blood pressure at 100 mg/kg, p.o. before predose; format: functional; conditions: route oral; method in brief: as §1
[15] = system: Rattus norvegicus; assay: Antihypertensive activity in spontaneously hypertensive rats was measured as average blood pressure at 14 mg/kg, p.o. after 24 hours of postdose-1; No significant lowering of blood pressure; format: functional, organism-based; set-up: dose 14 mg/kg; method in brief: as §1
[16] = system: Rattus norvegicus; assay: Antihypertensive activity in spontaneously hypertensive rats was measured as average blood pressure at 14 mg/kg, p.o. after 4 hours of postdose-1; No significant lowering of blood pressure; format: functional, organism-based; set-up: dose 14 mg/kg; method in brief: as §1
[17] = system: Rattus norvegicus; assay: Antihypertensive activity in spontaneously hypertensive rats was measured as average blood pressure at 13 mg/kg, po after 24 hours of postdose-1; format: functional; method in brief: as §1
[18] = system: Rattus norvegicus; assay: Antihypertensive activity in spontaneously hypertensive rats was measured as average blood pressure at 13 mg/kg, p.o. after 24 hours of postdose-2; format: functional; conditions: route oral; method in brief: as §1
[19] = system: Rattus norvegicus; assay: Antihypertensive activity in spontaneously hypertensive rats was measured as average blood pressure at 13 mg/kg, p.o. after 4 hours of postdose-2; format: functional; conditions: route oral; method in brief: as §1
[20] = system: Rattus norvegicus; assay: Antihypertensive activity in spontaneously hypertensive rats was measured as average blood pressure at 13 mg/kg, p.o. before predose; format: functional; conditions: route oral; method in brief: as §1
[21] = system: Rattus norvegicus; assay: Antihypertensive activity in spontaneously hypertensive rats was measured as average blood pressure at 13 mg/kg, p.o. after 4 hours of postdose-1; format: functional; conditions: route oral; method in brief: as §1

With `CC(=O)c1c(-c2ccc(Cl)cc2)c(-c2ccc(Cl)cc2)nn(CCOC(=O)c2ccccc2)c1=O` the BP [1] was 139 mmHg, the BP [2] was 130 mmHg and the BP [3] was 116 mmHg. It also gave a BP [4] of 136 mmHg and a BP [5] of 173 mmHg.
`CC(=O)c1c(-c2ccc(Cl)cc2)c(-c2ccc(Cl)cc2)nn(CCOC(=O)C(N)Cc2ccccc2)c1=O` (stereo unspecified) was tested, and the BP [6] was “Not significant” and the BP [7] was “Not significant”.
In the case of `CC(=O)c1c(-c2ccc(Cl)cc2)c(-c2ccc(Cl)cc2)nn(CCOC(=O)C(NC(=O)OCc2ccccc2)C(C)C)c1=O` (stereo unspecified), the BP [8] is reported as “Not significant” and the BP [9] is reported as “Not significant”.
In the case of `CC(=O)c1c(-c2ccc(Cl)cc2)c(-c2ccc(Cl)cc2)nn(CCOC(=O)CNC(=O)OCc2ccccc2)c1=O`, the BP [8] is reported as “Not significant” and the BP [9] is reported as “Not significant”.
For `CSCCC(N)C(=O)OCCn1nc(-c2ccc(Cl)cc2)c(-c2ccc(Cl)cc2)c(C(C)=O)c1=O` (stereo unspecified), the BP [6] was “Not significant” and the BP [7] was “Not significant”.
Compound `C[C@](N)(Cc1ccc(O)c(O)c1)C(=O)O` [METHYLDOPA] has a BP [10] of 174 mmHg, a BP [11] of 166 mmHg and a BP [12] of 161 mmHg. The BP [13] was 155 mmHg and the BP [14] was 178 mmHg.
With `CC(=O)c1c(-c2ccc(Cl)cc2)c(-c2ccc(Cl)cc2)nn(CCOC(=O)C(Cc2ccccc2)NC(=O)OCc2ccccc2)c1=O` (stereo unspecified) the BP [8] was “Not significant” and the BP [9] was “Not significant”.
`CC(=O)c1c(-c2ccc(Cl)cc2)c(-c2ccc(Cl)cc2)nn(CCOC(=O)C(C)(C)C)c1=O` gave a BP [1] of 202 mmHg, a BP [2] of 205 mmHg and a BP [3] of 200 mmHg. The BP [4] was 158 mmHg and the BP [5] was 205 mmHg.
`CC(=O)c1c(-c2ccc(Cl)cc2)c(-c2ccc(Cl)cc2)nn(CCOC(=O)Cc2ccccc2)c1=O` showed a BP [1] of 154 mmHg, a BP [2] of 127 mmHg and a BP [3] of 165 mmHg. The BP [4] was 146 mmHg and the BP [5] was 174 mmHg.
With `CCCCCCCCCCCCCCCCCC(=O)OCCn1nc(-c2ccc(Cl)cc2)c(-c2ccc(Cl)cc2)c(C(C)=O)c1=O` the BP [1] was 162 mmHg, the BP [2] was 137 mmHg and the BP [3] was 168 mmHg. For the same compound, the BP [4] was 142 mmHg and the BP [5] was 181 mmHg.
`CC(=O)c1c(-c2ccc(Cl)cc2)c(-c2ccc(Cl)cc2)nn(CCO)c1=O` was tested, and the BP [10] was 185 mmHg, the BP [11] was 193 mmHg and the BP [1] was 192 mmHg. It also gave a BP [2] of 206 mmHg, a BP [3] of 200 mmHg and a BP [4] of 164 mmHg. It also gave a BP [5] of 213 mmHg, a BP [12] of 173 mmHg and a BP [13] of 174 mmHg. The BP [14] was 218 mmHg.
With `CC(=O)c1c(-c2ccc(Cl)cc2)c(-c2ccc(Cl)cc2)nn(CCOC(=O)C(NC(=O)OCc2ccccc2)C2(/N=C(/N)N[N+](=O)[O-])CCC2)c1=O` (stereo unspecified) the BP [8] was “Not significant” and the BP [9] was “Not significant”.
In the case of `CC(=O)c1c(-c2ccc(Cl)cc2)c(-c2ccc(Cl)cc2)nn(CCOC(=O)C(N)C(C)C)c1=O` (stereo unspecified), the BP [15] is reported as “Not significant” and the BP [16] is reported as “Not significant”.
With `Br.CC(=O)c1c(-c2ccc(Cl)cc2)c(-c2ccc(Cl)cc2)nn(CCOC(=O)CN)c1=O` the BP [17] was 154 mmHg, the BP [18] was 170 mmHg and the BP [19] was 145 mmHg. The BP [20] was 182 mmHg and the BP [21] was 177 mmHg.
Work on `CC(=O)c1c(-c2ccc(Cl)cc2)c(-c2ccc(Cl)cc2)nn(CCOC(=O)CCN)c1=O.Cl` yielded a BP [17] of 215 mmHg, a BP [18] of 209 mmHg and a BP [19] of 195 mmHg. The BP [20] was 215 mmHg and the BP [21] was 210 mmHg.
In the case of `CC(=O)c1c(-c2ccc(Cl)cc2)c(-c2ccc(Cl)cc2)nn(CCOC(=O)CCNC(=O)OCc2ccccc2)c1=O`, the BP [8] is reported as “Not significant” and the BP [9] is reported as “Not significant”.
Compound `CCC(=O)OCCn1nc(-c2ccc(Cl)cc2)c(-c2ccc(Cl)cc2)c(C(C)=O)c1=O` has a BP [1] of 136 mmHg, a BP [2] of 168 mmHg and a BP [3] of 133 mmHg. It also gave a BP [4] of 129 mmHg and a BP [5] of 181 mmHg.

Reference: ChEMBL document CHEMBL1121378, “Lipophilic and hydrophilic esters of 4-acetyl-2-(2-hydroxyethyl)-5,6-bis(4-chlorophenyl)-2H-pyridazin-3-one as antihypertensive agents” (1980)
